Assays:
[1] = system: liver microsomes (Mus musculus); test: Metabolic stability in mouse liver microsome assessed as intrinsic clearance measured upto 60 mins by LC-MS/MS analysis; conditions: read-out: CLH
[2] = molecular target: T1, Palmitoleoyl-protein carboxylesterase NOTUM (Homo sapiens, UniProt Q6P988); test: Inhibition of human recombinant Notum (81 to T451 residues) expressed in HEK293S cells using OPTS as substrate at 10 uM incubated for 40 mins by microplate reader analysis relative to control
T1 sequence (Q6P988 whole entry): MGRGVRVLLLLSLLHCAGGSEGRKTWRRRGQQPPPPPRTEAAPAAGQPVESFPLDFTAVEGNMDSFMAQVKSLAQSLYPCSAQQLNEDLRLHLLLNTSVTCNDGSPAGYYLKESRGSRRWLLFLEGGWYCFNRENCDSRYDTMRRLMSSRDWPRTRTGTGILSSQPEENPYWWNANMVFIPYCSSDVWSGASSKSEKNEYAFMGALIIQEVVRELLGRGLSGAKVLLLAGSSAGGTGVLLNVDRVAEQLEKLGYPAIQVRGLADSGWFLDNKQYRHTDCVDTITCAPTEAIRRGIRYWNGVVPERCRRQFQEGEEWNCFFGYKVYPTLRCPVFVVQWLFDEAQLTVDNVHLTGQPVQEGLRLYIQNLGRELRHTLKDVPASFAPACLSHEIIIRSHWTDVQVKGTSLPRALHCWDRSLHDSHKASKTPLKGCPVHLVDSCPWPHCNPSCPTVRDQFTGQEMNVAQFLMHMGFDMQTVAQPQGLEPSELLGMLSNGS
Outline: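 Biochemical assay with the Notum 81–451 C330S construct and the synthetic fluorescent substrate OPTS.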

[3] = molecular target: T1, Palmitoleoyl-protein carboxylesterase NOTUM; test: Inhibition of human recombinant Notum (81 to T451 residues) expressed in HEK293S cells using OPTS as substrate incubated for 40 mins by microplate reader analysis

O=C1CCC2Cc3ccccc3N12 (racemic)
microsomal CLint [1]: 74 µL/min/mg

CC(=O)N1CCS(=O)(=O)c2ccccc21
inhibition at 10 µM [2]: 20%

CC(=O)N1CCc2cc(C#N)ccc21
inhibition at 10 µM [2]: 20%

CC(=O)N1CCC(c2ccccc2)C1 (stereo unspecified)
IC50 [3]: Not Active
inhibition at 10 µM [2]: < 20%

CCN1CCc2c(Cl)cccc21
inhibition at 10 µM [2]: 20%

CC(=O)n1cnc2ccccc21
IC50 [3]: Not Active
inhibition at 10 µM [2]: < 20%

O=C1CCCN1c1ccccc1
inhibition at 10 µM [2]: 20%

CC(=O)N(C)c1ccccc1C
inhibition at 10 µM [2]: 20%

CC(=O)n1ncc2ccccc21
inhibition at 10 µM [2]: 20%
